Tests used:
Cavia porcellus [1] = organism: Cavia porcellus; test: (§1) Inhibition of CCl4 induced lipid peroxidation (LPO) of guinea pig hepatic microsomes at 300 uM concentration; type: functional; conditions: Liver
Procedure, shortened: (§2)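 Lipid peroxidation of polyunsaturated fatty acids in guinea pig liver microsomes was induced with CCl₄. Test compounds were used at 300 µM. Malondialdehyde (MDA) formation was quantified spectrophotometrically, and results are reported as percent inhibition.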

[2] = target: T1, Prostaglandin G/H synthase 1 (Ovis aries) (UniProt P05979); test: Inhibition of Prostaglandin G/H synthase 1 isolated from ram (sheep) seminal vesicle at 300 uM; type: tissue-based
T1 sequence (whole entry): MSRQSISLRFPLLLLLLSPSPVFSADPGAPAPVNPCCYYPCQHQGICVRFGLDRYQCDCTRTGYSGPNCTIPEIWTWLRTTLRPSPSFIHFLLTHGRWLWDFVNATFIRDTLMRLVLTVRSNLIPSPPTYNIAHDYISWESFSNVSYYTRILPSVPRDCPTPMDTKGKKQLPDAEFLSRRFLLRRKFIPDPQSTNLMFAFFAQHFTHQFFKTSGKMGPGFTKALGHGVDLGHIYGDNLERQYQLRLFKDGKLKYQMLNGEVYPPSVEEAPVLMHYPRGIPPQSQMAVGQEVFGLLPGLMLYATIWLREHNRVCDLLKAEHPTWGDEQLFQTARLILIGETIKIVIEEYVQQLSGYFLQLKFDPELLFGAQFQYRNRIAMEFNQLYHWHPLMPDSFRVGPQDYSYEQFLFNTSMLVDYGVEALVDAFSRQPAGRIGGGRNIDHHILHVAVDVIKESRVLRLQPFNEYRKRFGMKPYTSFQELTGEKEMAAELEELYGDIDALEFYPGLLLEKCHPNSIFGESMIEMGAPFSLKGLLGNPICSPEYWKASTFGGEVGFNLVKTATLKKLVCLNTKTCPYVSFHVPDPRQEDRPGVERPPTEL

[3] = target: T2, Prostaglandin G/H synthase 2 (Ovis aries) (UniProt P79208); test: Inhibition of Prostaglandin G/H synthase 2 from sheep placenta at 300 uM
T2 sequence (whole entry): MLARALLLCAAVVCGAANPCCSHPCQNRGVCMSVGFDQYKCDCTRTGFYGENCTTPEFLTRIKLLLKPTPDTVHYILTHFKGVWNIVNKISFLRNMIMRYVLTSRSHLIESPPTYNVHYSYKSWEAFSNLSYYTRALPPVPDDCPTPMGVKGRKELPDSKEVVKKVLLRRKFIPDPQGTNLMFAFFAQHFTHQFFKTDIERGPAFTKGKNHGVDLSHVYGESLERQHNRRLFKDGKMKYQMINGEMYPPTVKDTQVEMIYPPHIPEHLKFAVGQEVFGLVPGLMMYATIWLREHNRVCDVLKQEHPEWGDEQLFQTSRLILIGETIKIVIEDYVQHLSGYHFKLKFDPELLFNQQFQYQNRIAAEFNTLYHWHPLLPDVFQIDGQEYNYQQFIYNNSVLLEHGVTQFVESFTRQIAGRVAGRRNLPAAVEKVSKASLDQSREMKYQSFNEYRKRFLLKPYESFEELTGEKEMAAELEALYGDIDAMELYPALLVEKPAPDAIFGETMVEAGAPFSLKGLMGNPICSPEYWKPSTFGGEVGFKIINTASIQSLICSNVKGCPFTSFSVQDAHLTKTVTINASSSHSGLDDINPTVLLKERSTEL

[4] = target: T3, Polyunsaturated fatty acid 5-lipoxygenase (Rattus norvegicus) (UniProt P12527); test: Inhibition of 5-lipoxygenase of rat basophilic leukemia cells at 30 uM; type: cell-based; conditions: RBL-1
T3 sequence (whole entry): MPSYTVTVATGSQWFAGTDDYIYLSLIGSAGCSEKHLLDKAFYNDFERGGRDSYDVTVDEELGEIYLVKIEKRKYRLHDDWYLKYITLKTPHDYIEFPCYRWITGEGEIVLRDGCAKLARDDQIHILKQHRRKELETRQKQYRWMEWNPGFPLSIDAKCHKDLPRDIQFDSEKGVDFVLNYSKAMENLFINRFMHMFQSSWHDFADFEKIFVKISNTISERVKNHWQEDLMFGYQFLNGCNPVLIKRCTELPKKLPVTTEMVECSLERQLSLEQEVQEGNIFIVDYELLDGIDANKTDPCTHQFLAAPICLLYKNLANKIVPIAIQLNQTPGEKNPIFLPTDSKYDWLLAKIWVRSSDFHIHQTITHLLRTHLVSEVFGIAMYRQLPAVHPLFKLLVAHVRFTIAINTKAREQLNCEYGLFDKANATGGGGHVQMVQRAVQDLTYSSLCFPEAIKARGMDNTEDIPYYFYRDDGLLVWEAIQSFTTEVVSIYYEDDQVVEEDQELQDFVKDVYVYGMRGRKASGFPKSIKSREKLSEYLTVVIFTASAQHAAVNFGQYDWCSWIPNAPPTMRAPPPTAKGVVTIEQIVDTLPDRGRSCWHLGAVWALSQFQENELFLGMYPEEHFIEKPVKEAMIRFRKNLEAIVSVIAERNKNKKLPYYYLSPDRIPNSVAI
Procedure, shortened: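 5-LO source was a crude enzyme preparation from broken rat basophilic leukemia (RBL-1) cells. Compounds were screened at a single concentration of 30 µM, and results are reported as percent inhibition.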

[5] = target: T4, Polyunsaturated fatty acid 5-lipoxygenase (Rattus norvegicus, UniProt P12527); test: Inhibitory activity against 5-lipoxygenase obtained from rat basophilic leukemia cells
T4 sequence (P12527 whole entry): T3 sequence (whole entry)
Procedure, shortened: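 IC50 was determined against 5-LO in a broken RBL-1 cell assay, using a crude enzyme preparation from rat basophilic leukemia cells.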

Cavia porcellus [6] = organism: Cavia porcellus; test: as §1; type: functional; conditions: Liver; procedure, shortened: as §2; remark: listed apart in the source

Row | SMILES | inhibition [2] | inhibition [3] | inhibition [4] | IC50 [5] | IC50 (Cavia porcellus [6]) | inhibition (Cavia porcellus [1])
1 | CCC/C=C\Cc1ccccc1/C=C\CCC1OC(O)=C(O)C1=O (stereo unspecified) | 37% | 28% | 99% | – | – | 68%
2 | CCC/C=C\Cc1ccccc1C#CCCC1OC(O)=C(O)C1=O (stereo unspecified) | 55% | 28% | 81% | 0.4 µM | – | 72%
3 | O=C1C(O)=C(O)OC1CCC#Cc1ccc(Cc2ccc(F)cc2)s1 (stereo unspecified) | – | – | 100% | 0.16 µM | – | –
4 | Cc1c(C)c2c(c(C)c1O)CC[C@@](C)(CCC[C@H](C)CCC[C@H](C)CCCC(C)C)O2 [ALPHA-TOCOPHEROL] | – | – | – | – | 280 µM | –
5 | CC(=O)Oc1ccccc1C(=O)O | 76% | 0% | 0% | – | – | 4%
6 | C[C@H](C#Cc1ccc(Cc2ccc(F)cc2)s1)N(O)C(N)=O [ATRELEUTON] | – | – | – | 0.023 µM | – | –
7 | CCCS(=O)(=O)Cc1ccccc1C#CCCC1OC(O)=C(O)C1=O (stereo unspecified) | 25% | 12% | 30% | – | – | 60%
8 | CCCCS(=O)(=O)Nc1ccccc1C#CCCC1OC(O)=C(O)C1=O (stereo unspecified) | 8% | 23% | 81% | – | – | 75%

Now from value to compound, other results behind:

Row | inhibition [2] | inhibition [3] | inhibition [4] | IC50 [5] | IC50 (Cavia porcellus [6]) | SMILES | inhibition (Cavia porcellus [1])
9 | 25% | 15% | 100% | 0.3 µM | – | O=C1C(O)=C(O)OC1CCC#Cc1ccccc1CSc1ccccc1 (stereo unspecified) | 61%
10 | 8% | 18% | 43% | – | – | Cc1ccccc1C#CCCC1OC(O)=C(O)C1=O (stereo unspecified) | 59%
11 | 38% | 20% | 82% | – | – | CCCSCc1ccccc1C#CCCC1OC(O)=C(O)C1=O (stereo unspecified) | 72%
12 | 5% | 13% | 58% | – | – | O=C1C(O)=C(O)OC1CCC#Cc1ccccc1 (stereo unspecified) | 62%
13 | 67% | 45% | 90% | – | – | CCCCCSCc1ccccc1C#CCCC1OC(O)=C(O)C1=O (stereo unspecified) | 62%
